ChEMBL document CHEMBL3390837, “Bridged tetrahydroisoquinolines as selective NADPH oxidase 2 (Nox2) inhibitors” (Medchemcomm, 2013)
Activity calls are given as the source filed them. The calls are words filed in the database; no cut-off is given here.

Experiments:
[1] = Cytotoxicity against african green monkey COS7 cells expressing human p22phox assessed as cell viability at 25 to 50 uM after 15 mins by luminogenic assay; type: cell-based; settings: chlorocebus aethiops, cos-7, 0.25 h
How it was run: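 COS-22 cells plated at 2.5 x 10³ cells/well in OPTIMEM, exposed 15 min to compounds at various concentrations; dead-cell protease release read with luminogenic AAF peptide substrate, signal before and after digitonin used to derive % dead; reported as % live cells (100 − % dead) per well.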

NADPH oxidase 4 = biological target: T1, NADPH oxidase 4 (Homo sapiens, UniProt Q9NPH5); experiment: Inhibition of full length human NOX4 transfected in COS 22 cells assessed as inhibition of ROS generation by measuring H2O2 production by fluorescence assay; settings: read-out: IC50
T1 sequence (Q9NPH5 whole entry): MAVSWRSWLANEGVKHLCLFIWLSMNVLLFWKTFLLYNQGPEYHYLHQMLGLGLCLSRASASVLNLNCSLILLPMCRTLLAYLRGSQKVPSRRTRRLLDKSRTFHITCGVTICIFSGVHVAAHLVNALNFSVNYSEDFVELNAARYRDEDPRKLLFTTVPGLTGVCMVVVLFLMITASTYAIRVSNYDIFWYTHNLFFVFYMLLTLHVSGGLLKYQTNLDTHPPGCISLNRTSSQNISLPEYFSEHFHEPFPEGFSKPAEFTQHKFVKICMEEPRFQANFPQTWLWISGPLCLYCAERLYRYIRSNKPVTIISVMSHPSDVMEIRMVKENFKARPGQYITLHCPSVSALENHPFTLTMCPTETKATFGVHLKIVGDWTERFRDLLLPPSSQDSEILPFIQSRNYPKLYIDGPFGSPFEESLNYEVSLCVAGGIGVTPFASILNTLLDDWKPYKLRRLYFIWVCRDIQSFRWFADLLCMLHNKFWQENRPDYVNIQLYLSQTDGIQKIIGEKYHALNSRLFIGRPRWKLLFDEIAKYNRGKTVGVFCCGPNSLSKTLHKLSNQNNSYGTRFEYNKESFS

NADPH oxidase 1 = biological target: T2, NADPH oxidase 1 (Homo sapiens, UniProt Q9Y5S8); experiment: Inhibition of full length human NOX1 transfected in COS 22 cells assessed as inhibition of constitutive ROS generation by chemiluminescence assay; settings: read-out: IC50
T2 sequence (Q9Y5S8 whole entry): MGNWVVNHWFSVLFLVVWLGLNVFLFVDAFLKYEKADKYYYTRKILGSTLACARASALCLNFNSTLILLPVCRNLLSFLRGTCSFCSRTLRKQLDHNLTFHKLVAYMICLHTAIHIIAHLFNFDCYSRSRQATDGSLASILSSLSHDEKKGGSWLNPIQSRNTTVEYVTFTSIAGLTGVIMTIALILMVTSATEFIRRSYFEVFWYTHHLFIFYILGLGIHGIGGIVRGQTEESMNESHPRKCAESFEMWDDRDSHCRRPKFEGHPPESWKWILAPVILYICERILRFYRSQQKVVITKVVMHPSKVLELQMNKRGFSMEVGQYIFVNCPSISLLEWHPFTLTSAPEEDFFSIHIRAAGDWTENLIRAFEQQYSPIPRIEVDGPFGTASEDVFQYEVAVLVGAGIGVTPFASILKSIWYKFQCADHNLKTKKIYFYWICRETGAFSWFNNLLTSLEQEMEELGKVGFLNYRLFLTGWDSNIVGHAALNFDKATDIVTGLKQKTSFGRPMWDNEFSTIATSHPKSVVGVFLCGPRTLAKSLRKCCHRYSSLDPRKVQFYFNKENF

NADPH oxidase 2 = biological target: T3, NADPH oxidase 2 (Homo sapiens, UniProt P04839); experiment: Inhibition of full length human NOX2 transfected in COS 22 cells assessed as inhibition of Phorbol 12-myristate 13-acetate-stimulated ROS generation by chemiluminescence assay; type: cell-based; settings: read-out: IC50
T3 sequence (P04839 whole entry): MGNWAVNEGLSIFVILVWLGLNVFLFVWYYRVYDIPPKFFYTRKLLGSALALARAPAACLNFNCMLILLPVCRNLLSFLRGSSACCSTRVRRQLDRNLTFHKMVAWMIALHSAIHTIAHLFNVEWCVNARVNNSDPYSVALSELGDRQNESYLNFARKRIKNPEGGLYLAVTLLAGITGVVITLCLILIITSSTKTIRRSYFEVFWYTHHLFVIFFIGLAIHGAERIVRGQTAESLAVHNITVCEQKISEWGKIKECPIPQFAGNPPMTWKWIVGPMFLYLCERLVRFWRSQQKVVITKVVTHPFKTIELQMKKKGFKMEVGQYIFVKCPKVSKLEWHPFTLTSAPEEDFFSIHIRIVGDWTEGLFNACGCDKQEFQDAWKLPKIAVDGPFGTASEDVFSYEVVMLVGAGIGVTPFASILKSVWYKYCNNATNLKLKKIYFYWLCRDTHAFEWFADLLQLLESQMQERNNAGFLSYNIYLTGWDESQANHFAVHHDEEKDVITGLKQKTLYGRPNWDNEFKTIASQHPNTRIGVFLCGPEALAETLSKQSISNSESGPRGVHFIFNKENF
How it was run: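 COS-Nox2 (COS-7 stably expressing human p22phox, Nox2, p47phox, p67phox) plated in OPTIMEM at 2.5 x 10³ cells/well; 10 min at 37 °C in PBS with L-012, then stimulated with 5 µM PMA; luminescence followed over time; superoxide specificity checked with SOD 150 U/mL. IC50 by three-parameter non-linear fit, Hill slope 1, top/bottom fixed 100/0.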

[2] = biological target: T4, NADPH oxidase 2 (Homo sapiens) (UniProt P04839); experiment: Inhibition of full length human NOX2 transfected in COS 22 cells assessed as inhibition of lithium dodecyl sulphate-stimulated ROS generation at 6.3 uM preincubated for 15 mins followed by lithium dodecyl sulphate challenge by cell-free assay in presence of NADPH
T4 sequence (whole entry): T3 sequence (P04839 whole entry)
How it was run: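 COS-Nox2 lysate (freeze/thaw ×5, needle passage, 1000 × g spin, kept near 0 °C) at 5 × 10⁵ cell equivalents/well in 65 mM sodium phosphate pH 7.0 with 1 mM EGTA, 10 µM FAD, 1 mM MgCl₂, 2 mM NaN₃, 0.2 mM cytochrome c; superoxide from initial 10-min linear rate of SOD-inhibitable cytochrome c reduction at 550 nm (21.1 mM⁻¹ cm⁻¹).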

C=C(C)C[C@@H]1N[C@H]2CC(C)(C)[C@@H]1c1c(Br)cccc12 (racemic)
Activity [1]: Non-toxic | IC50 (NADPH oxidase 4): > 100 µM | IC50 (NADPH oxidase 1): 31 µM | IC50 (NADPH oxidase 2): 46 µM | inhibition [2]: Active
